Experimental data: ChEMBL document CHEMBL4390663, “Cationic biaryl 1,2,3-triazolyl peptidomimetic amphiphiles: synthesis, antibacterial evaluation and preliminary mechanism of action studies” (Eur J Med Chem, 2019)

What was measured:
Clostridioides difficile [1] = assay: Antibacterial activity against Clostridium difficile ATCC 700057 incubated for 48 hrs by CLSI method; format: functional; settings: ATCC 700057, 48 h
How it was run: (§1)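 Broth microdilution per CLSI anaerobe method in pre-reduced (2-4 h) Brucella broth with haemin and vitamin K, 35 °C anaerobically for 48 h. Compounds from 5 mg/mL DMSO stocks, twofold dilutions in water mixed with double-strength broth; final 0.25–128 μg/mL. […] Triplicate; modal MIC read visually as lowest concentration inhibiting growth.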

Enterococcus faecalis = assay: Antibacterial activity against Enterococcus faecalis ATCC 29212 incubated for 24 hrs by CLSI method; format: functional; settings: ATCC 29212, 24 h
Staphylococcus aureus [2] = assay: Antibacterial activity against methicillin-resistant Staphylococcus aureus NCTC 10442 incubated for 24 hrs by CLSI method; format: functional; settings: NCTC 10442, 24 h
How it was run: (§2)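 Broth microdilution per CLSI aerobic guidance in Mueller Hinton broth, ambient air, 35 °C for 24 h. DMSO stocks were diluted in water, then serially diluted with double-strength broth inoculum added, for final 0.25–128 μg/mL. […] MIC was read visually as the lowest concentration inhibiting growth; the modal value of triplicates was recorded.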

Staphylococcus aureus [3] = assay: Antimicrobial activity against Staphylococcus aureus ATCC 29213 incubated for 24 hrs by CLSI method; format: functional; settings: ATCC 29213, 24 h; how it was run: as §2
Clostridioides difficile [4] = assay: Antibacterial activity against Clostridium difficile NSW132 RT027 incubated for 48 hrs by CLSI method; format: functional; settings: NSW132 RT027, 48 h; how it was run: as §1
Streptococcus pneumoniae = assay: Antibacterial activity against Streptococcus pneumoniae ATCC 49619 incubated for 24 hrs by CLSI method; format: functional; settings: ATCC 49619, 24 h
How it was run: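 CLSI broth microdilution in MHB with 2.5% lysed horse blood, 5% CO2, 35 °C, 24 h. Compounds from 5 mg/mL DMSO stocks diluted in water plus double-strength broth; final 0.25–128 μg/mL. […] Triplicate; modal MIC read visually as lowest growth-inhibiting concentration.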

Acinetobacter baumannii = assay: Antimicrobial activity against Acinetobacter baumannii ATCC 19606 incubated for 18 hrs by CLSI method; format: functional; settings: ATCC 19606 = CIP 70.34 = JCM 6841, 18 h
How it was run: (§3)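 Screen run by CO-ADD: mid-log cultures in cation-adjusted MHB, 5 × 10^5 CFU/mL, compounds at up to 32 μg/mL in 1:2 serial dilutions (8 steps), final DMSO ≤0.5%, duplicate. 37 °C for 18 h without shaking; OD600 read against media-only and untreated-bacteria references. MIC = lowest concentration giving ≥80% inhibition; colistin standard.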

Pseudomonas aeruginosa = assay: Antimicrobial activity against Pseudomonas aeruginosa ATCC 27853 incubated for 18 hrs by CLSI method; format: functional; settings: ATCC 27853, 18 h; how it was run: as §3
[5] = Cytotoxicity against human HEK293 cells assessed as reduction in cell growth incubated for 20 hrs by resazurin dye-based fluorometric assay
How it was run: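 HEK293 cells, 5000 per well in DMEM + 10% FBS, exposed to compounds (top 32 μg/mL, 1:2 serial dilution ×8, ≤0.5% DMSO, duplicate) for 20 h at 37 °C, 5% CO2. Resazurin added (2.3 μg/mL final), 3 h further; fluorescence ex 560/em 590 nm. CC50 from sigmoidal dose-response fit against log concentration; tamoxifen standard.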

Escherichia coli = assay: Antibacterial activity against Escherichia coli ATCC 25922 incubated for 18 hrs by CLSI method; format: functional; settings: ATCC 25922, 18 h; how it was run: as §3
Staphylococcus aureus [6] = assay: Antimicrobial activity against Staphylococcus aureus ATCC 43300 incubated for 18 hrs by CLSI method; format: functional; settings: ATCC 43300, 18 h
Klebsiella pneumoniae = assay: Antibacterial activity against Klebsiella pneumoniae 700603 incubated for 18 hrs by CLSI method; format: functional; settings: Klebsiella pneumoniae, 700603, 18 h; how it was run: as §3

| SMILES | MIC (Clostridioides difficile [1]) [µg/mL] | MIC (Enterococcus faecalis) [µg/mL] | MIC (Staphylococcus aureus [2]) [µg/mL] | MIC (Staphylococcus aureus [3]) [µg/mL] | MIC (Clostridioides difficile [4]) [µg/mL] | MIC (Streptococcus pneumoniae) [µg/mL] | MIC (Acinetobacter baumannii) [µg/mL] | MIC (Pseudomonas aeruginosa) [µg/mL] | CC50 at 20 h [5] [µg/mL] | MIC (Escherichia coli) [µg/mL] | MIC (Staphylococcus aureus [6]) [µg/mL] | MIC (Klebsiella pneumoniae) [µg/mL] |
| --- | --- | --- | --- | --- | --- | --- | --- | --- | --- | --- | --- | --- |
| CC(C)CCOc1ccc2ccccc2c1-c1c(OCc2cn(C[C@@H](CCCCN)NC(=O)C3=CCCCC3)nn2)ccc2ccccc12.Cl | 32 | 8 | 8 | 8 | 32 | 16 |  |  |  |  |  |  |
| CC(C)CCOc1ccc2ccccc2c1-c1c(OCc2cn(C[C@@H](CCCCN)NC(=O)c3ccco3)nn2)ccc2ccccc12.Cl | 16 | 8 | 8 | 8 | 32 | 16 |  |  |  |  |  |  |
| Cc1ccc(CC(=O)N[C@H](CCCCN)Cn2cc(COc3ccc4ccccc4c3-c3c(OCCC(C)C)ccc4ccccc34)nn2)cc1.Cl | 16 | 8 | 8 | 8 | 32 | 32 |  |  |  |  |  |  |
| CC(C)CCOc1ccc2ccccc2c1-c1c(OCc2cn(C[C@@H](CCCCN)NC(=O)Cc3ccccc3)nn2)ccc2ccccc12.Cl | 16 | 8 | 8 | 8 | 32 | 32 | > 32 | > 32 | 8.6 | > 32 | 8 | > 32 |
| CC(C)CCOc1ccc2ccccc2c1-c1c(OCc2cn(C[C@@H](CCCCN)NC(=O)C3=CCCC3)nn2)ccc2ccccc12.Cl | 32 | 8 | 8 | 8 | 64 | 16 |  |  |  |  |  |  |
| CC(C)CCOc1ccc2ccccc2c1-c1c(OCc2cn(C[C@@H](CCCCN)NC(=O)C3CC3)nn2)ccc2ccccc12.Cl | 16 | 8 | 8 | 8 | 64 | 16 |  |  |  |  |  |  |
| CC(C)CCOc1ccccc1-c1ccccc1OCc1cn(C[C@@H](CCCNC(=N)N)NC(=O)[C@@H](CCCCN)n2cc(Cc3ccccc3)nn2)nn1.Cl.Cl | 64 | 8 | 4 | 4 | 64 | 4 | 16 | 16 | 17.8 | 8 | 4 | 32 |
| CC(C)CCOc1ccc2ccccc2c1-c1c(OCc2cn(C[C@@H](CCCCN)NC(=O)Cc3ccc(Br)cc3)nn2)ccc2ccccc12.Cl | 32 | 8 | 8 | 4 | 64 | 32 |  |  |  |  |  |  |
| CC(C)CCOc1ccc2ccccc2c1-c1c(OCc2cn(C[C@@H](CCCCN)NC(=O)c3ccccc3)nn2)ccc2ccccc12.Cl | 32 | 8 | 8 | 8 | 32 | 16 |  |  |  |  |  |  |
| CC(C)CCOc1ccc2ccccc2c1-c1c(OCc2cn(C[C@@H](CCCCN)NC(=O)C3(N)CCOCC3)nn2)ccc2ccccc12.Cl.Cl | 32 | 16 | 16 | 16 | 64 | 16 |  |  |  |  |  |  |
| CC(C)CCOc1ccc2ccccc2c1-c1c(OCc2cn(C[C@@H](CCCCN)NC(=O)CC(C)C)nn2)ccc2ccccc12.Cl | 16 | 8 | 8 | 8 | 32 | 16 |  |  |  |  |  |  |
| CC(C)CCOc1ccc2ccccc2c1-c1c(OCc2cn(C[C@@H](CCCCN)NC(=O)[C@@H]3CCC(=O)N3)nn2)ccc2ccccc12.Cl | 32 | 16 | 16 | 16 | 64 | 32 |  |  |  |  |  |  |
| CC(C)CCOc1ccc2ccccc2c1-c1c(OCc2cn(C[C@@H](CCCCN)NC(=O)c3cccs3)nn2)ccc2ccccc12.Cl | 32 | 8 | 8 | 8 | 64 | 16 |  |  |  |  |  |  |
